Experimental data: ChEMBL document CHEMBL1153602, “Photochemical electrocyclisation of 3-vinylindoles to pyrido[2,3-a]-, pyrido[4,3-a]- and thieno[2,3-a]-carbazoles: design, synthesis, DNA binding and antitumor cell cytotoxicity” (2009)
Active and inactive are the calls of the source. No cut-off for these calls is given here.

Assays:
HT-29 [1] = assay: Cell cycle arrest in human HT-29 cells assessed as accumulation at S phase at 10 uM after 24 hrs using PI staining by flow cytometry; format: functional
Procedure, shortened: (§1)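 HT-29 cells, 3×10^5 per sample in exponential growth, were exposed to graded drug concentrations for 24 h. Cells were then trypsinised, fixed in 70% ethanol and stained 30 min in the dark with propidium iodide (50 µg/ml) plus RNase (100 µg/ml). DNA content was measured by flow cytometry, quantifying cell-cycle phases and the sub-G1 fraction.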

HT-29 [2] = assay: Cell cycle arrest in human HT-29 cells assessed as accumulation at G2/M phase at 25 uM after 24 hrs using PI staining by flow cytometry; format: functional, cell-based; procedure, shortened: as §1
HT-29 [3] = assay: Growth inhibition of human HT-29 cells by MTS assay; format: functional
Procedure, shortened: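 HT-29 cells, 3×10^3 per well, were seeded 24 h before treatment with compound at 1 nM–100 µM, run as 3 series of duplicate or triplicate points. After 72 h at 37 °C, MTS tetrazolium was added for 2 h and absorbance read at 492 nm. GC50 is the concentration halving cell number versus untreated control wells.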

Calf thymus DNA [4] = assay: Binding affinity to calf thymus DNA assessed as change in melting temperature at a compound to DNA molar ratio of 0.1 by UV-vis spectroscopy; format: nucleic-acid assay; conditions: Bos taurus
Procedure, shortened: (§2)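 UV absorbance of DNA at 260 nm recorded every minute from 20 to 100 °C, ramping 1 °C/min in a thermostated quartz cell. Tm is taken as the midpoint of the hyperchromic transition. ΔTm = Tm(DNA+drug) − Tm(DNA alone). Calf-thymus DNA or poly(dAdT)2 was used at DNA/drug ratios from 0.1 to 1.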

Calf thymus DNA [5] = assay: Binding affinity to calf thymus DNA assessed as change in melting temperature at a compound to DNA molar ratio of 0.25 by UV-vis spectroscopy; format: nucleic-acid assay; conditions: Bos taurus; procedure, shortened: as §2
Calf thymus DNA [6] = assay: Binding affinity to calf thymus DNA assessed as change in melting temperature at a compound to DNA molar ratio of 0.5 by UV-vis spectroscopy; format: nucleic-acid assay; conditions: Bos taurus; procedure, shortened: as §2
Calf thymus DNA [7] = assay: Binding affinity to calf thymus DNA assessed as change in melting temperature at a compound to DNA molar ratio of 1 by UV-vis spectroscopy; format: nucleic-acid assay; conditions: Bos taurus; procedure, shortened: as §2
Nucleic Acid [8] = assay: Binding affinity to poly(dA).poly(dT) duplex DNA assessed as change in thermal melting temperature at compound to DNA ratio of 0.1 by UV-vis spectroscopy; format: nucleic-acid assay
Nucleic Acid [9] = assay: Binding affinity to poly(dA).poly(dT) duplex DNA assessed as change in thermal melting temperature at compound to DNA ratio of 0.25 by UV-vis spectroscopy; format: nucleic-acid assay
Nucleic Acid [10] = assay: Binding affinity to poly(dA).poly(dT) duplex DNA assessed as change in thermal melting temperature at compound to DNA ratio of 0.5 by UV-vis spectroscopy; format: nucleic-acid assay
Nucleic Acid [11] = assay: Binding affinity to poly(dA).poly(dT) duplex DNA assessed as change in thermal melting temperature at compound to DNA ratio of 1 by UV-vis spectroscopy; format: nucleic-acid assay
Calf thymus DNA [12] = assay: Binding affinity to calf thymus DNA assessed as enhancement constant by fluorescence spectroscopy; format: nucleic-acid assay; conditions: Bos taurus
Procedure, shortened: (§3)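 Drug at a fixed 20 µM in 1 ml BPE buffer in a 10 mm quartz cuvette, titrated with CT-DNA at 10–200 µM base pairs. Excitation was set at each compound's own wavelength (276–319 nm). Constants came from Stern–Volmer plots of F0/F against CT-DNA concentration, with the slope taken as Ksv.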

Nucleic Acid [13] = assay: Binding affinity to pBS 117bp DNA by DnaseI footprinting assay; format: nucleic-acid assay
Procedure, shortened: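 Ligand and fragment were pre-incubated 15 min at 37 °C, then digested with DNase I at 0.001 unit/ml in 20 mM NaCl, 2 mM MgCl2, 2 mM MnCl2, pH 7.3. Products were resolved on a denaturing 8% polyacrylamide/8 M urea gel, with a G-track marker.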

[14] = target: T1, DNA topoisomerase 1 (Homo sapiens) (UniProt P11387); assay: Inhibition of human topoisomerase 1-mediated DNA relaxation assessed as lack of nicking form by agarose gel electrophoresis
T1 sequence (whole entry): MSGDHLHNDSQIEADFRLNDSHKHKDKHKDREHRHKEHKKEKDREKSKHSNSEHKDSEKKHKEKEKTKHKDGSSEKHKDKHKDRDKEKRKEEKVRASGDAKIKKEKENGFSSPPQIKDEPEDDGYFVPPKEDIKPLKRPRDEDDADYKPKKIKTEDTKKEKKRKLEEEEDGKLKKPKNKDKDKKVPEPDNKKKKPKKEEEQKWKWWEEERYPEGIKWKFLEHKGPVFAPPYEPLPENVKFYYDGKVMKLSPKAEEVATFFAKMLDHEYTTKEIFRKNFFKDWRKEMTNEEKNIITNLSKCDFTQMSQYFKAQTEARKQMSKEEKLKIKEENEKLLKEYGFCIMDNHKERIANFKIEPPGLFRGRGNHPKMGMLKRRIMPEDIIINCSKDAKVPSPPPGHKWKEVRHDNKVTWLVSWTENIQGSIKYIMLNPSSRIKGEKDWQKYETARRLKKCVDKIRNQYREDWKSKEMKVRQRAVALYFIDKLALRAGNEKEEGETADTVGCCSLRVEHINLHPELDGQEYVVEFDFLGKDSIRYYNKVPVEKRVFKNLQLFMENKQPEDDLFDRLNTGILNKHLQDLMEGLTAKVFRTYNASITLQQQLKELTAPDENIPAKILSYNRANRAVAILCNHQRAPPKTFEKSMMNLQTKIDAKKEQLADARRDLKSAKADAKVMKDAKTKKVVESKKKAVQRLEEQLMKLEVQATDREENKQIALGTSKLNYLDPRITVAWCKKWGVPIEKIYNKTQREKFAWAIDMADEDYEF
Procedure, shortened: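 Supercoiled pUC19 (130 ng) was pre-incubated with compound at graded concentrations, or 20 or 50 µM in the cleavage assay. Human topoisomerase I (4 units) was then added for 45 min at 37 °C in 50 mM Tris pH 7.8, 50 mM KCl, 10 mM MgCl2, 1 mM DTT, 1 mM EDTA, 1 mM ATP. Camptothecin (20 µM) served as control. Samples ran on 1% agarose for 2 h at 120 V in TBE, with ethidium bromide either post-stained (relaxation) or included in the gel (cleavage).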

[15] = target: DNA topoisomerase 2-alpha (Homo sapiens) (UniProt P11388); assay: Inhibition of human topoisomerase 2-mediated DNA relaxation assessed as double stranded break form by agarose gel electrophoresis
Procedure, shortened: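 Supercoiled pUC19 (130 ng) with compound at 20 or 50 µM, or etoposide as control, was incubated with human topoisomerase II (4 units) for 45 min at 37 °C in cleavage buffer. The reaction was stopped with 0.25% SDS plus proteinase K for 30 min at 50 °C. DNA forms were separated on 1% agarose containing ethidium bromide in TBE.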

HT-29 [16] = assay: Cell cycle arrest in human HT-29 cells at 25 uM after 24 hrs using PI staining by flow cytometry
HT-29 [17] = assay: Cell cycle arrest in human HT-29 cells assessed as accumulation at G2/M phase after 24 hrs using PI staining by flow cytometry; format: functional, cell-based; procedure, shortened: as §1
HT-29 [18] = assay: Cell cycle arrest in human HT-29 cells assessed as reduction of cells in G1 phase after 24 hrs using PI staining by flow cytometry; format: functional, cell-based; procedure, shortened: as §1
HT-29 [19] = assay: Cell cycle arrest in human HT-29 cells assessed as accumulation at S phase at 25 uM after 24 hrs using PI staining by flow cytometry; format: functional; procedure, shortened: as §1
OVCAR-3 = assay: Growth inhibition of human OVCAR-3 cells after 48 hrs by sulforhodamine B protein assay; format: functional; conditions: OVCAR-3, 48 h
Procedure, shortened: (§4)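 NCI 60-cell-line screen. Dose–response used at least five concentrations in 10-fold dilutions with 48 h continuous drug exposure. Growth was estimated by sulforhodamine B protein staining. GI50 is the molar concentration giving 50% growth inhibition versus control.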

CAKI-1 = assay: Growth inhibition of human Caki1 cells after 48 hrs by sulforhodamine B protein assay; format: functional; conditions: CAKI-1, 48 h; procedure, shortened: as §4
IGROV-1 = assay: Growth inhibition of human IGROV1 cells after 48 hrs by sulforhodamine B protein assay; format: functional; conditions: IGROV-1, 48 h; procedure, shortened: as §4
UO-31 = assay: Growth inhibition of human UO31 cells after 48 hrs by sulforhodamine B protein assay; format: functional; conditions: UO-31, 48 h; procedure, shortened: as §4
HT-29 [20] = assay: Growth inhibition of human HT-29 cells after 48 hrs by sulforhodamine B protein assay; format: functional; conditions: HT-29, 48 h; procedure, shortened: as §4
Calf thymus DNA [21] = assay: Binding affinity to calf thymus DNA assessed as quenching constant by fluorescence spectroscopy; format: nucleic-acid assay; conditions: Bos taurus; procedure, shortened: as §3
Calf thymus DNA [22] = assay: Binding affinity to calf thymus DNA assessed as negative dichroic signal at phosphate/drug ratio by circular dichroism spectra; format: nucleic-acid assay; conditions: Bos taurus
Procedure, shortened: (§5)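 Circular dichroism of drug at […] in 1 ml of 1 mM sodium cacodylate, pH 7.0, with or without CT-DNA at 10–200 µM. Phosphate/compound ratio ran from 0.4 to 8. The induced CD signal in the ligand absorption region was recorded.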

Calf thymus DNA [23] = assay: Binding affinity to calf thymus DNA assessed as positive dichroic signal at phosphate/drug ratio by circular dichroism spectra; format: nucleic-acid assay; conditions: Bos taurus; procedure, shortened: as §5

Chain of DNA topoisomerase 2-alpha (Homo sapiens) (P11388 whole entry): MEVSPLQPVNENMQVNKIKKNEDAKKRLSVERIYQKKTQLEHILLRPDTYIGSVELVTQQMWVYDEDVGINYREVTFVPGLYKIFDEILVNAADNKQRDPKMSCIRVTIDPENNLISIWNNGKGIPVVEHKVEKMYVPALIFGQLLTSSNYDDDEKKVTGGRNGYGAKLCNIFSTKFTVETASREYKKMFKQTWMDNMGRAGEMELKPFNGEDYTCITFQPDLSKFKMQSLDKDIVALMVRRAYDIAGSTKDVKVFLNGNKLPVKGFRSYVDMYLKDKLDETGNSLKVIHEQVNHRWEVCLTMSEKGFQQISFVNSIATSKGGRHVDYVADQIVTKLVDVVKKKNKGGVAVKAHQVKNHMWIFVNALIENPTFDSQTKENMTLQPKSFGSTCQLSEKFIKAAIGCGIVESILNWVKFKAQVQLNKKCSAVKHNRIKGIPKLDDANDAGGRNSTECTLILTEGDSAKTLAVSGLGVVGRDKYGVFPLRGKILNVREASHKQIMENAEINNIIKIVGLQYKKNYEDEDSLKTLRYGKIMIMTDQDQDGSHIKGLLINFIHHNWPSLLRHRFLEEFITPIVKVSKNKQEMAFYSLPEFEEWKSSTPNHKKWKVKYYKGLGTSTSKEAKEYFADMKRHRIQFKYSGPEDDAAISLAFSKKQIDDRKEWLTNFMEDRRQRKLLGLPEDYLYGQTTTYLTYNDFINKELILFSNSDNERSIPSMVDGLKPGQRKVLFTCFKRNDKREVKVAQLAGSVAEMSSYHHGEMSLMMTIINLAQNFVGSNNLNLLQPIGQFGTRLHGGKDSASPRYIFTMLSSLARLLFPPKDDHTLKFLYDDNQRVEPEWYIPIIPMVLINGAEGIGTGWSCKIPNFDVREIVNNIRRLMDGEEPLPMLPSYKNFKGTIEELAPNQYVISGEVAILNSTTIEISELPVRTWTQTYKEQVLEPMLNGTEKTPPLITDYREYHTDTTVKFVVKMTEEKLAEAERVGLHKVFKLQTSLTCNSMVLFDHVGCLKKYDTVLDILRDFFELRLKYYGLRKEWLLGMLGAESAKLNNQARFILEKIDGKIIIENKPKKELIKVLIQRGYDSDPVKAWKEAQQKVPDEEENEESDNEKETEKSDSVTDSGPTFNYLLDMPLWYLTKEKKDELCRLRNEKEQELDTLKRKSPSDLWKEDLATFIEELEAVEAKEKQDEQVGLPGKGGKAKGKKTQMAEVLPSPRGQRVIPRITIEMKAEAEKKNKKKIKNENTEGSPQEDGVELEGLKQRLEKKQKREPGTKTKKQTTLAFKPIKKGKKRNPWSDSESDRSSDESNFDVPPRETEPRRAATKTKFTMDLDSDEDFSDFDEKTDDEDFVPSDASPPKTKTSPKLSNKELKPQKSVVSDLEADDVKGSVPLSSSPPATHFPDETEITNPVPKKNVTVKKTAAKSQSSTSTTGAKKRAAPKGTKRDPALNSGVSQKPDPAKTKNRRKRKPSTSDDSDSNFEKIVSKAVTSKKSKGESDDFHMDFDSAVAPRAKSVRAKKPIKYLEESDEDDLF

| Compound | GI50 (HT-29 [3]) | ΔTm (Calf thymus DNA [4]) | ΔTm (Calf thymus DNA [5]) | ΔTm (Calf thymus DNA [6]) | ΔTm (Calf thymus DNA [7]) | ΔTm (Nucleic Acid [8]) | ΔTm (Nucleic Acid [9]) | ΔTm (Nucleic Acid [10]) | ΔTm (Nucleic Acid [11]) | Activity (Nucleic Acid [13]) | Activity [14] | Activity [15] | Activity (HT-29 [17]) | other results |
| --- | --- | --- | --- | --- | --- | --- | --- | --- | --- | --- | --- | --- | --- | --- |
| CN(C)CCCNC(=O)c1cc2c3cc(Cl)ccc3[nH]c2c2ncccc12 | 9230 nM | 3 °C | 7.4 °C | 8.8 °C | 13.2 °C | 6.1 °C | 9.2 °C | 20.4 °C | 27.8 °C | Active | Active | Active |  | Activity (HT-29 [1]): 26.1%; Activity (HT-29 [2]): Active; Activity (Calf thymus DNA [12]): 4.84 ×10³ /M; Activity (HT-29 [16]): Active |
| CC[C@@]1(O)C(=O)OCc2c1cc1n(c2=O)Cc2cc3ccccc3nc2-1 |  |  |  |  |  |  |  |  |  |  | Active |  |  |  |
| CN(C)CCNC(=O)c1cc2c3ccccc3[nH]c2c2ncccc12 | 11500 nM | 0 °C | 3 °C | 2.9 °C | 7.3 °C | 2.9 °C | 11.8 °C | 14.5 °C | 18.9 °C | Active | Active | Active | Active | Activity (HT-29 [18]): Active; Activity (HT-29 [19]): 32.6%; GI50 (OVCAR-3; read-out: GI50): 25.4 nM; GI50 (OVCAR-3; read-out: pGI50 (converted)): 25.1 nM; GI50 (CAKI-1; read-out: GI50): 515 nM; GI50 (CAKI-1; read-out: pGI50 (converted)): 525 nM; GI50 (IGROV-1; read-out: GI50): 1140 nM; GI50 (IGROV-1; read-out: pGI50 (converted)): 1100 nM; GI50 (UO-31; read-out: GI50): 2130 nM; GI50 (UO-31; read-out: pGI50 (converted)): 2090 nM; GI50 (HT-29 [20]; read-out: GI50): 5270 nM; GI50 (HT-29 [20]; read-out: pGI50 (converted)): 5250 nM |
| CN(C)CCCNC(=O)c1cc2c3cc(Cl)ccc3[nH]c2c2ccncc12 | 2200 nM | 3.6 °C | 6.6 °C | 10.7 °C | 13.9 °C | 10.3 °C | 17.3 °C | 22.7 °C | 28.3 °C | Active |  |  | Active | KSV (Calf thymus DNA [21]): 9.95 ×10³ /M; Activity (Calf thymus DNA [22]): Active; Activity (Calf thymus DNA [23]): Active |
